Test results reported in publication PMC3902791 (Molecular imaging and biology : MIB : the official …, 2012).

Assay: Stability of radiochemical purity of the product
Format: physicochemical
Settings: after completion of the synthesis
In short: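 Final product was in 0.9% saline adjusted to pH 6–8 and sterile-filtered. Radiochemical purity was followed after end of synthesis by HPLC: Supelcogel C-610H column (30 cm × 7.8 mm), 20 mM aqueous phosphoric acid, 0.5 mL/min, UV and radioactivity detection.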

## O=C(O)C[18F] [^18F-FACE, ^18F-fluoroacetate]
  time the product maintained its radiochemical purity: more than 8 h
